Assay outcomes deposited in PubChem BioAssay by Johns Hopkins Ion Channel Center.
Hits are enriched below; roughly 2.3% of the tested compounds scored in any of these assays.
TRPC4 potent – allosteric potentiators of mouse TRPC4 channel | B-score at 10 µM | AID 2227 | hit rate 0.42% among 310,000 | HEK293 TRPC4beta/mu-opioid, DAMGO EC20, Fluo-4 Ca2+ flux; stronger effect = higher value;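 active means B-score of calcium response area above 5 SD of library B-scores, with initial fluorescence ratio within 5 SD of library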;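 further: B-score of integrated fluorescence ratio over time as area under calcium response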
Target sequence (Q9QUQ5 whole entry, looked up): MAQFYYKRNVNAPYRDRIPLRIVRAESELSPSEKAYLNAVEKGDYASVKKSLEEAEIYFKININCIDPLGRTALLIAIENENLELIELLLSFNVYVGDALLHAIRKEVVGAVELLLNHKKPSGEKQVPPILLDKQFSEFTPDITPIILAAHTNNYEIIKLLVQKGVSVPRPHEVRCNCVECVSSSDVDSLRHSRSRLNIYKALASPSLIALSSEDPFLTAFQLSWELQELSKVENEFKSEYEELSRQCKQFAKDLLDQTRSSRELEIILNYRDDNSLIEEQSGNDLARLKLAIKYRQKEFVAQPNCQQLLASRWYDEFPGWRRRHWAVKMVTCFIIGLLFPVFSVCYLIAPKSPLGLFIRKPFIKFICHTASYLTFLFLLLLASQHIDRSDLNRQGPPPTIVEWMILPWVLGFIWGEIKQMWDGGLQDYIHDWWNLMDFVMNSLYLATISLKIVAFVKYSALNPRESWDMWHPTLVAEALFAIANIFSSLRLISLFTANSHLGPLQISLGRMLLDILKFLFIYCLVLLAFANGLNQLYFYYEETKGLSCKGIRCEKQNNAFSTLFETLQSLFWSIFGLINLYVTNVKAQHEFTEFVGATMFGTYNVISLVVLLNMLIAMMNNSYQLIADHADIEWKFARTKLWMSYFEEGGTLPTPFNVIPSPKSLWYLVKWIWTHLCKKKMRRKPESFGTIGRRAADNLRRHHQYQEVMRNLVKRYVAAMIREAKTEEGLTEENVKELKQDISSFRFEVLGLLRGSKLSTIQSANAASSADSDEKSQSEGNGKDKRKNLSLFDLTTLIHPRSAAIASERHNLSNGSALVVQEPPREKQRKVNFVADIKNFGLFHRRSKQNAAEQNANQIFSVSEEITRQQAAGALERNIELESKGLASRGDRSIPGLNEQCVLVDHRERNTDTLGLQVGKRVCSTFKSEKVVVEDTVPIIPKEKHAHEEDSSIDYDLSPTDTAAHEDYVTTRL
TRPC4 inh – inhibitors of mouse TRPC4 channel | B-score at 10 µM | Q9QUQ5 | HEK293 TRPC4beta/mu-opioid, DAMGO-evoked Fluo4 calcium flux; stronger effect = lower value | AID 2247 | hit rate 0.39% among 300,000;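 active means B-score over 3 SD under the library average, no early fluorescence shift, positive overall ratio signal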
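System: stable TRPC4beta/mu-opioid receptor HEK293 cells; Dosing: single-point compound dosing; Measured by: Fluo4 Ca2+ flux fluorescence; Read-out basis: per-well B score of integrated baseline-normalized Fluo4 ratio.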
TRPC4 agonist – activators of mouse TRPC4 channel. HEK293 TRPC4beta/mu-opioid, Fluo4 calcium fluorescence; stronger effect = higher value. Q9QUQ5. hit rate 0.49% among 310,000. B-score at 10 µM. AID 2237;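 active means B-score above 5 SD of library B-scores, and initial fluorescence ratio not above library mean plus 5 SD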;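 further: positive B-score marks a calcium rise read as TRPC4 activation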
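Incubation: 45 min room-temperature Fluo4 loading, 110 s read / System: HEK293 cells stably co-expressing mouse TRPC4beta and mu-opioid receptor / Signal: Fluo4 fluorescence, kinetic / Control set: buffer (low) and maximal DAMGO (high) / Measure: integrated baseline-normalised fluorescence ratio, converted to per-well B score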
TRPC6 act – activators of mouse TRPC6 channel; hit rate 0.13% among 310,000; Q61143; HEK293-TRPC6 membrane potential dye fluorescence; stronger effect = higher value; B-score at 10 µM;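 active means B-score of the integrated fluorescence ratio above library mean plus 3 SD, and starting fluorescence ratio within library mean plus 5 SD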;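 further: higher score means more depolarization so channel activation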
TRPC6 inh – blocks the mouse TRPC6 cation channel | Q61143 | HEK293-TRPC6, membrane potential dye, ACh-evoked depolarization; stronger effect = lower value | B-score at 10 µM | hit rate 1.1% among 310,000 | AID 2553;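 active means B-score under library mean minus 3 SD, initial fluorescence not abnormally high, positive integrated signal ratio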;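 further: B-score derived from integrated fluorescence ratio over the kinetic read; more negative B-score means stronger inhibition of depolarization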
TRPC4 spec 2 – mouse TRPC4 off-target activity of TRPC6 inhibitors, second screen; shares compounds with TRPC6 inh; HEK293 TRPC4/MOR, membrane potential dye fluorescence; channel activated by saturating DAMGO dose; inhibition, % at 10 µM; hit rate 42% among 920;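 active means compounds whose fluorescence signal differed from control wells by over 3 SD, either direction, in both duplicate plates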
TRPC4 spec – mouse TRPC4 off-target activity of TRPC6 inhibitors; activity change, negative = inhibition, % at 10 µM; hit rate 61% among 920; shares compounds with TRPC6 inh; HEK293 TRPC4/mu-opioid, membrane potential fluorescence;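 active means rise or fall in signal beyond 3 SD of buffer-only wells in both replicate plates, either sign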;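 further: integrated kinetic ratio of fluorescence range over baseline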
HEK293 MPD ctr 2-1 – second check of TRPC6 inhibitor effects in parental HEK293 cells. AID 2779. shares compounds with TRPC6 inh. parental HEK293 membrane potential dye fluorescence; maximal acetylcholine challenge after compound addition. signal change vs control, % at 10 µM. hit rate 31% among 920;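 active means membrane potential signal moving either way by over 3 SD of the maximum-effect control, in both duplicate plates, meaning non-specific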
HEK293 MPD ctr-1 – checks TRPC6 inhibitor effects in parental HEK293 cells; AID 2780; membrane potential signal change, % at 10 µM; hit rate 60% among 920; shares compounds with TRPC6 inh; parental HEK293 membrane potential dye fluorescence;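 active means membrane potential signal shifting up or down by more than 3 SD of buffer-only wells, on both duplicate plates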
HEK293 MPD ctr-2 – checks TRPC6 modulator effects in parental HEK293 cells; shares compounds with TRPC6 inh; membrane potential signal change, % at 10 µM; membrane potential dye fluorescence; hit rate 51% among 2,400; AID 488924;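 active means membrane potential signal moves up or down beyond 5 SD from buffer-only wells, on both duplicate plates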
HEK293 MPD ctr 2-2 – second counter-screen for TRPC6 modulators: effect in parental HEK293 cells | AID 488926 | membrane potential dye fluorescence; after compound, maximal acetylcholine stimulation | shares compounds with TRPC6 inh | inhibition, % at 10 µM | hit rate 14% among 2,400;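 active means membrane potential signal drops by more than 5 SD from the mean control signal, in both duplicate plates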;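 further: plate controls were acetylcholine ECmax control wells for no effect and buffer only wells for full effect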
TRPC4/MOR mod – selectivity of TRPC6 modulators against mouse TRPC4; HEK293 TRPC4/mu-opioid, membrane potential fluorescence; hit rate 69% among 2,400; percent change from control (negative = decrease, positive = increase), % at 10 µM; AID 488927; shares compounds with TRPC6 inh;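 active means membrane potential signal moved up or down beyond 5 SD of buffer control wells, in both duplicate plates, actives on both sides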;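 further: plate controls were assay buffer wells for no effect and DAMGO maximal-effect wells for full effect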
TRPC4 ctr inh 2 – mouse TRPC4 off-target activity of TRPC6 modulators, second screen | shares compounds with TRPC6 inh | HEK293 TRPC4/mu-opioid, membrane potential dye fluorescence; stimulated with maximal-effect DAMGO | inhibition, % at 10 µM | hit rate 55% among 2,400 | AID 488928;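 active means drop in membrane potential signal beyond 5 SD of the control wells in both duplicate plates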;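 further: TRPC4 counter screen for TRPC6 hits run under conditions tuned for TRPC6 not TRPC4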
TRPC6 inh conf – confirmation of mouse TRPC6 inhibitors. shares compounds with TRPC6 inh. HEK293-TRPC6, membrane potential dye, ACh-evoked depolarization. inhibition, % at 10 µM. hit rate 43% among 3,300;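 active means fluorescence ratio falls more than 5 SD below the full-stimulation control mean, in both duplicate runs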;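 further: integrated fluorescence ratio of peak minus minimum over baseline after agonist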
TRPC6 act conf – confirmation of mouse TRPC6 activators; shares compounds with TRPC6 inh; HEK293-TRPC6 membrane potential dye fluorescence, FDSS; activation, % at 10 µM; hit rate 11% among 2,800; AID 488961;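 active means ratio signal rise beyond 5 SD above unstimulated control wells' mean, seen in both duplicate runs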;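 further: plate controls were buffer EC0 wells for no effect and acetylcholine ECmax response for full effect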
* marks the source's active call; other numbers are inactive results; i = inactive; · = not tested or not shown; + = active, no number.

SMILES	TRPC4 potent	TRPC4 inh	TRPC4 agonist	TRPC6 act	TRPC6 inh	HEK293 MPD ctr-2	HEK293 MPD ctr 2-2	TRPC4/MOR mod	TRPC4 ctr inh 2	TRPC6 inh conf	TRPC6 act conf	others
CN1CCN(c2ccccc2NC(=O)c2cc3ccccc3o2)CC1	i	i	i	i	-12.8*	·	·	·	·	71.9%*	i	TRPC4 spec 2=25.0%*;TRPC4 spec=-21.8%*;HEK293 MPD ctr 2-1=i;HEK293 MPD ctr-1=-212.0%*
Cc1cccc(N2CCN(C(=O)c3ccc(-n4cncn4)c([N+](=O)[O-])c3)CC2)c1C	i	i	i	i	i	·	·	·	·	·	·
CCc1ccccc1OCC(=O)NC1CCCC1	i	i	i	i	-5.85*	111.5%*	i	20.5%*	i	41.0%*	·
COCCN=C1Sc2nc3cc4c(cc3cc2CN1CC1CCCO1)OCO4 (stereo unspecified)	i	i	i	i	i	·	·	·	·	·	·
COc1ccc(Oc2c(C(F)(F)F)oc3cc(OCC(=O)O)ccc3c2=O)cc1	i	i	i	i	-5.17*	i	i	i	i	i	i
COc1ccc(OC)c2c(C)cc(N3CCN(C(=O)c4ccc(C)cc4)CC3)nc12	i	i	i	i	i	·	·	·	·	·	·
N#Cc1ccc(C(=O)Nc2nnc(-c3cccs3)o2)cc1	i	i	i	i	i	·	·	·	·	·	·
CCCCCCn1cc(C(=O)OCC)c(=O)c2cc(F)c(F)cc21	i	-6*	i	i	-5.07*	i	i	i	45.5%*	i	i
CC1CC(C)CN(C(=S)Nc2ccc(SC(F)F)cc2)C1 (stereo unspecified)	i	i	i	i	i	·	·	·	·	·	·
Cc1oc2cc3oc(=O)c(CCC(=O)NCc4ccccn4)c(C)c3cc2c1C	i	i	i	i	i	·	·	·	·	·	·
O=C(CCS(=O)(=O)c1ccccc1)NC1CCCCC1	i	i	i	i	i	·	·	·	·	·	·
CC(=O)c1ccc(NC(=O)Nc2cccnc2)cc1	i	i	i	i	i	·	·	·	·	·	·
CSc1nnc(C)c(/C=C/Nc2ccc(Cl)cc2)n1	i	i	i	14*	i	214.0%*	i	35.5%*	i	i	36.5%*
CCOc1cc(/C=C2\SC(=NC)N(C)C2=O)cc(Cl)c1OC(C)=O	i	i	i	i	-5.01*	i	i	i	i	i	i
CCOc1cc(C(=O)N2CCC3(CC2)NCCc2[nH]cnc23)cc(OCC)c1OCC	i	i	i	i	i	·	·	·	·	·	·
CCOCCCNC(=S)N1CCCN(c2nc3cc(C)ccc3cc2C#N)CC1	i	i	i	i	-10.1*	·	·	·	·	74.7%*	·	TRPC4 spec 2=i;TRPC4 spec=i;HEK293 MPD ctr 2-1=i;HEK293 MPD ctr-1=i
Cc1ccc(C)c(CS(=O)(=O)c2cn(CC(=O)N3CCCCC3)c3ccccc23)c1	i	i	i	12.4*	i	i	i	i	i	·	44.5%*
c1ccc2oc(C3=NNC(=NC4CC4)SC3)cc2c1	i	i	i	i	-8.42*	·	·	·	·	i	i	TRPC4 spec 2=i;TRPC4 spec=i;HEK293 MPD ctr 2-1=i;HEK293 MPD ctr-1=i
CCc1ccc(CNc2ccc3c(c2)ncn3C(C)(C)C)cc1	i	i	i	i	i	·	·	·	·	·	·
O=C(COc1ccc2c3c(c(=O)oc2c1)CCC3)NCc1ccccn1	i	i	i	i	-6.13*	i	i	i	i	i	i
COc1ccc(/C=C2\SC(=NCc3ccccc3)NC2=O)cc1	i	i	i	i	-6.21*	i	i	i	i	i	i
OC(CNCc1ccccc1)(c1ccc(F)cc1)c1ccc(F)cc1	i	i	i	i	-5.34*	159.5%*	i	36.0%*	56.5%*	i	·
COc1ccc2c(Cl)c(-c3nnc(SCC(N)=O)n3C)sc2c1	i	i	i	i	i	·	·	·	·	·	·
CCN(CC)C(=O)COCc1cc(-c2ccc3c(c2)OCO3)on1	i	i	i	i	-7.01*	·	·	·	·	i	i	TRPC4 spec 2=i;TRPC4 spec=i;HEK293 MPD ctr 2-1=i;HEK293 MPD ctr-1=i
CSc1nc(C(=O)N2CCCC(C(=O)c3ccc(Cl)cc3)C2)cs1 (stereo unspecified)	i	i	i	i	-5.89*	138.0%*	i	33.0%*	i	i	·
Cc1ccc(C)c(Nc2ncnc(N)c2[N+](=O)[O-])c1	i	i	i	i	i	·	·	·	·	·	·
Cc1nc2c(o1)CCc1ccccc1C2N1CCN(C)CC1 (stereo unspecified)	i	i	i	i	-9.39*	·	·	·	·	73.7%*	·	TRPC4 spec 2=i;TRPC4 spec=8.0%*;HEK293 MPD ctr 2-1=-14.0%*;HEK293 MPD ctr-1=10.6%*
O=C(Nc1ccccc1-c1ccccc1)NC1CC2CCCC(C1)N2Cc1ccc(F)cc1 (stereo unspecified)	i	i	i	i	-8*	·	·	·	·	51.0%*	i	TRPC4 spec 2=51.0%*;TRPC4 spec=4.8%*;HEK293 MPD ctr 2-1=i;HEK293 MPD ctr-1=4.0%*
